{
  "source": "ChEMBL document CHEMBL4814057",
  "about": "“4-4-(Anilinomethyl)-3-[4-(trifluoromethyl)phenyl]-1H-pyrazol-1-ylbenzoic acid derivatives as potent anti-gram-positive bacterial agents” (Eur J Med Chem, 2021)",
  "key": {"Enterococcus faecium [1]": {"system": "Enterococcus faecium", "test": "Antimicrobial activity against vancomycin-resistant Enterococcus faecium ATCC 700221 assessed as bacterial growth inhibitions by CLSI protocol based microdilution method", "type": "functional"}, "Staphylococcus aureus [2]": {"system": "Staphylococcus aureus", "test": "Antibacterial activity against methicillin resistant Staphylococcus aureus ATCC 700699 persisters assessed as reduction in viability at 16 times MIC by colony counting method", "type": "functional, organism-based", "summary_of_the_method": "(§1)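 Stationary-phase S. aureus from overnight CAMHB culture (35 °C, 200 rpm), washed thrice in PBS, diluted to ~5 × 10^8 CFU/ml. Incubated with antibiotic at 35 °C, 200 rpm. Aliquots taken at set times, washed, serially diluted in PBS, drop-plated (6 × 6) on TSA with 5% sheep blood. Colonies counted after 18–20 h at 35 °C. Triplicates.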"}, "Enterococcus faecium [3]": {"system": "Enterococcus faecium", "test": "Antimicrobial activity against vancomycin-resistant Enterococcus faecium clinical isolate 1091282 by CLSI-based broth microdilution assay", "type": "functional"}, "Staphylococcus aureus [4]": {"system": "Staphylococcus aureus", "test": "Antimicrobial activity against methicillin-resistant Staphylococcus aureus ATCC 33592 assessed as bacterial growth inhibitions by CLSI protocol based microdilution method", "type": "functional"}, "Enterococcus faecalis [5]": {"system": "Enterococcus faecalis", "test": "Antimicrobial activity against vancomycin-susceptible Enterococcus faecalis ATCC 29212 assessed as bacterial growth inhibitions by CLSI protocol based microdilution method"}, "Staphylococcus aureus [6]": {"system": "Staphylococcus aureus", "test": "Inhibition of RNA synthesis in Staphylococcus aureus ATCC 29213 at 4 times MIC measured by liquid scintillation counter", "type": "functional", "summary_of_the_method": "(§2)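 Early-exponential cells in CAMHB added to drug (40x stock) in triplicate, with a no-drug control. After 30 min pre-incubation at room temperature, [3H]thymidine 3.0 µCi/tube (DNA) or [3H]uridine 0.5 µCi/tube (RNA) added for 30 min at room temperature. Stopped with cold TCA, precipitate filtered and washed, then scintillation counted.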"}, "Staphylococcus aureus [7]": {"system": "Staphylococcus aureus", "test": "Inhibition of DNA synthesis in Staphylococcus aureus ATCC 29213 at 0.25 times MIC measured by liquid scintillation counter", "type": "functional", "summary_of_the_method": "as §2"}, "Staphylococcus aureus [8]": {"system": "Staphylococcus aureus", "test": "Bactericidal activity against Staphylococcus aureus ATCC 33591 assessed as reduction bacterial growth at 4X MIC measured after 4 hrs by time-kill kinetic assay", "type": "functional", "summary_of_the_method": "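Log-phase culture diluted to ~5 × 10^6 CFU/ml in warm CAMHB, exposed at 4xMIC, 35 °C. 20 µl samples every 2 h, 10-fold dilutions to 10^-5, 6 × 6 drop plating. CFU/ml counted after 18–24 h at 35 °C; triplicate.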"}, "[9]": {"test": "Toxicity in CD1 mouse assessed as effect on globulin level at 50 mg/kg, ip administered as single dose measured after 24 hrs", "type": "organism-based", "settings": "in vivo", "summary_of_the_method": "(§3)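 Male CD-1 mice, 8 weeks, 32–37 g, n = 10 per dose. Single IP injection at 5, 20 or 50 mg/kg in 0.9% saline, filter-sterilized; saline vehicle group. Blood taken by cardiac puncture 24 h later. 14 plasma markers measured on a chemistry panel, reported as mean ± SE. Toxicity judged by significance versus controls, normal ranges, dose-dependence and consistency across organ markers.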"}, "Staphylococcus aureus [10]": {"system": "Staphylococcus aureus", "test": "Antimicrobial activity against methicillin-susceptible Staphylococcus aureus ATCC 25923 assessed as bacterial growth inhibitions by CLSI protocol based microdilution method", "type": "functional"}, "Staphylococcus aureus [11]": {"system": "Staphylococcus aureus", "test": "Antimicrobial activity against methicillin-resistant Staphylococcus aureus ATCC 33591 assessed as bacterial growth inhibitions by CLSI protocol based microdilution method", "type": "functional"}, "Staphylococcus aureus [12]": {"system": "Staphylococcus aureus", "test": "Antibiofilm activity against Staphylococcus aureus ATCC 25923 assessed as destruction of biofilm formation at 0.5 times MIC after 24 hrs by crystal violet staining based assay relative to control", "type": "functional, organism-based", "summary_of_the_method": "(§4)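 Overnight culture brought to 0.5 McFarland in PBS, diluted 1:100 in CAMHB with 1% glucose. Inhibition: cells plus compound (in DMSO) at 2x, 1x, 0.5xMIC, 24 h at 35 °C, triplicate. Destruction: 24 h biofilm grown without drug, washed, fresh medium with compound, further 24 h. Then washed, dried, 0.1% crystal violet, solubilized in 33% acetic acid, OD 620 nm. Controls are DMSO-only and broth-only wells.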"}, "Bacillus subtilis": {"system": "Bacillus subtilis", "test": "Antimicrobial activity against Bacillus subtilis ATCC 6623 assessed as bacterial growth inhibitions by CLSI protocol based microdilution method", "type": "functional", "summary_of_the_method": "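Broth microdilution starting at 50 µg/ml with 2-fold serial dilutions; run in triplicate.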"}, "[13]": {"test": "Toxicity in CD1 mouse assessed as effect on sodium level at 50 mg/kg, ip administered as single dose measured after 24 hrs", "type": "organism-based", "settings": "in vivo", "summary_of_the_method": "as §3"}, "[14]": {"test": "Toxicity in CD1 mouse assessed as effect on glucose level at 50 mg/kg, ip administered as single dose measured after 24 hrs", "type": "organism-based", "settings": "in vivo", "summary_of_the_method": "as §3"}, "Staphylococcus aureus [15]": {"system": "Staphylococcus aureus", "test": "Inhibition of protein synthesis in Staphylococcus aureus ATCC 29213 at 4 times MIC measured by liquid scintillation counter", "type": "functional"}, "[16]": {"test": "Toxicity in CD1 mouse assessed as effect on calcium level at 50 mg/kg, ip administered as single dose measured after 24 hrs", "type": "organism-based", "settings": "in vivo", "summary_of_the_method": "as §3"}, "[17]": {"test": "Toxicity in CD1 mouse assessed as effect on alanine transferase level at 50 mg/kg, ip administered as single dose measured after 24 hrs", "type": "organism-based", "settings": "in vivo", "summary_of_the_method": "as §3"}, "[18]": {"test": "Toxicity in CD1 mouse assessed as effect on phosphorus level at 50 mg/kg, ip administered as single dose measured after 24 hrs", "type": "organism-based", "settings": "in vivo", "summary_of_the_method": "as §3"}, "Staphylococcus aureus [19]": {"system": "Staphylococcus aureus", "test": "Antimicrobial activity against Staphylococcus aureus ATCC 29213 assessed as inhibition of cell wall synthesis at 2 times MIC measured by liquid scintillation counter", "type": "functional", "summary_of_the_method": "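Early-exponential cells resuspended in M9 minimal medium, drug (40x stock) in triplicate, 30 min pre-incubation at 37 °C. [14C]N-acetylglucosamine 0.4 µCi/reaction for 45 min at 37 °C. Stopped with 8% SDS, heated 95 °C 30 min, spotted on nitrocellulose, washed with 0.1% SDS, then scintillation counted.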"}, "Enterococcus faecalis [20]": {"system": "Enterococcus faecalis", "test": "Antibiofilm activity against Enterococcus faecalis ATCC 29212 assessed as inhibition of biofilm formation at 0.5 times MIC after 24 hrs by crystal violet staining based assay relative to control", "type": "functional", "design": "scale not given: the % may be the effect or the level left", "summary_of_the_method": "as §4"}, "Staphylococcus aureus [21]": {"system": "Staphylococcus aureus", "test": "Antibiofilm activity against Staphylococcus aureus ATCC 25923 assessed as destruction of biofilm formation at 1 times MIC after 24 hrs by crystal violet staining based assay relative to control", "type": "functional", "summary_of_the_method": "as §4"}, "[22]": {"test": "Selectivity index, ratio of IC50 for cytotoxicity against human HEK-293T cells to MIC of antimicrobial activity against methicillin-susceptible Staphylococcus aureus ATCC 25923", "type": "toxicity, cell-based", "settings": "read-out: Selectivity Index"}, "Enterococcus faecalis [23]": {"system": "Enterococcus faecalis", "test": "Antibiofilm activity against Enterococcus faecalis ATCC 29212 assessed as destruction of biofilm formation at 1 times MIC after 24 hrs by crystal violet staining based assay relative to control", "type": "functional", "summary_of_the_method": "as §4"}, "Staphylococcus aureus [24]": {"system": "Staphylococcus aureus", "test": "Antibacterial activity against methicillin resistant Staphylococcus aureus ATCC 700699 persisters assessed as reduction in viability at 8 times MIC measured within 4 hrs by colony counting method", "type": "functional", "settings": "time hrs <=4", "summary_of_the_method": "as §1"}, "Staphylococcus aureus [25]": {"system": "Staphylococcus aureus", "test": "Antibacterial activity against vancomycin-intermediate susceptible Staphylococcus aureus ATCC 25923 assessed as bacterial growth inhibition by measuring fold increase in MIC between 14 passages by broth dilution method", "type": "functional"}, "[26]": {"test": "Toxicity in CD1 mouse assessed as blood plasma albumin level at 50 mg/kg, ip administered as single dose measured after 24 hrs", "type": "organism-based", "settings": "in vivo", "summary_of_the_method": "as §3"}, "Enterococcus faecium [27]": {"system": "Enterococcus faecium", "test": "Antimicrobial activity against vancomycin-resistant Enterococcus faecium clinical isolate 1100440 by CLSI-based broth microdilution assay", "type": "functional"}},
  "note": "Activity calls are given as the source filed them. The rule behind the calls is not given here.",
  "data": [
    {"smiles": "O=C(O)c1ccc(-n2cc(CNc3cc(F)cc(C(F)(F)F)c3)c(-c3ccc(C(F)(F)F)cc3)n2)cc1", "values": [
      {"measurement": "MIC", "setting": "Enterococcus faecium [1]", "result": 0.78, "unit": "µg/mL"},
      {"measurement": "Activity", "setting": "Staphylococcus aureus [2]", "result": "Active"},
      {"measurement": "MIC", "setting": "Enterococcus faecium [3]", "result": 2, "unit": "µg/mL"},
      {"measurement": "MIC", "setting": "Staphylococcus aureus [4]", "result": 0.78, "unit": "µg/mL"},
      {"measurement": "MIC", "setting": "Enterococcus faecalis [5]", "result": 1.56, "unit": "µg/mL"},
      {"measurement": "inhibition (INH)", "setting": "Staphylococcus aureus [6]", "result": 98, "unit": "%"},
      {"measurement": "inhibition (INH)", "setting": "Staphylococcus aureus [7]", "result": 44, "unit": "%"},
      {"measurement": "Activity", "setting": "Staphylococcus aureus [8]", "result": 3, "unit": "log10CFU/ml"},
      {"measurement": "Activity", "setting": "[9]", "result": "Non-Toxic"},
      {"measurement": "MIC", "setting": "Staphylococcus aureus [10]", "result": 0.39, "unit": "µg/mL"},
      {"measurement": "MIC", "setting": "Staphylococcus aureus [11]", "result": 0.39, "unit": "µg/mL"},
      {"measurement": "Activity", "setting": "Staphylococcus aureus [12]", "result": "inactive"},
      {"measurement": "MIC", "setting": "Bacillus subtilis", "result": 0.78, "unit": "µg/mL"},
      {"measurement": "Activity", "setting": "[13]", "result": "Non-Toxic"},
      {"measurement": "Activity", "setting": "[14]", "result": "Non-Toxic"},
      {"measurement": "inhibition", "setting": "Staphylococcus aureus [15]", "result": 100, "unit": "%"},
      {"measurement": "Activity", "setting": "[16]", "result": "Non-Toxic"},
      {"measurement": "Activity", "setting": "[17]", "result": "Non-Toxic"},
      {"measurement": "Activity", "setting": "[18]", "result": "Non-Toxic"},
      {"measurement": "inhibition (INH)", "setting": "Staphylococcus aureus [19]", "result": 39.5, "unit": "%"},
      {"measurement": "Activity", "setting": "Enterococcus faecalis [20]", "result": 75, "unit": "%"},
      {"measurement": "Activity", "setting": "Staphylococcus aureus [21]", "result": 55, "unit": "%"},
      {"measurement": "selectivity ratio", "setting": "[22]", "result": 13},
      {"measurement": "Activity", "setting": "Enterococcus faecalis [23]", "result": 75, "unit": "%"},
      {"measurement": "Activity", "setting": "Staphylococcus aureus [24]", "result": 3, "unit": "log10CFU/ml"},
      {"measurement": "fold change (FC)", "setting": "Staphylococcus aureus [25]", "result": 2},
      {"measurement": "Activity", "setting": "[26]", "result": "Non-Toxic"},
      {"measurement": "MIC", "setting": "Enterococcus faecium [27]", "result": 4, "unit": "µg/mL"}
    ]}
  ]
}
